# Only some compounds are listed: those with a hit (about 2% of all), similar ones and a draw of the others.
# ZTA DNA inh = ZTA (EBV) inhibition in EBNA-1 counter-screen; inhibition, % at 11 µM; 320,000 compounds, 0.15% hits; P03206; AID 2234; ZTA-DNA binding, fluorescence polarization; in the data active = inhibition above about 33%
# Target sequence (P03206 whole entry, looked up): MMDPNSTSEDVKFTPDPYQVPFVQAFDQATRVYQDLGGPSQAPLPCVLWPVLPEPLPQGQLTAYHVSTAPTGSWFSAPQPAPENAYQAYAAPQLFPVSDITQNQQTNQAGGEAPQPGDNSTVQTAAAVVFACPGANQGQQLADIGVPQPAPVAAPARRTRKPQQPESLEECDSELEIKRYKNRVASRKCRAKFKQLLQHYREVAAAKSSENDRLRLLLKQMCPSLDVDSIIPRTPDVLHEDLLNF
# NS3 helicase inh = inhibitors of Hepatitis C virus NS3 helicase. 290,000 compounds, 0.56% hits. inhibition, % at 10.9 µM. AID 1800. NS3 helicase DNA unwinding, Cy5 molecular beacon fluorescence;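 active = inhibition above the mean of all tested compounds plus 3 SD, set per campaign, cut at about 35% in these data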;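 also: 0% = DMSO wells and 100% = thioflavine S control wells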
#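 Compound dosing – single dose, 10.9 µM nominal final, DMSO 0.8% final · System – NS3 helicase fragment of HCV · Buffer or medium – MOPS pH 6.5, MgCl2, DTT, Tween20, BSA · Signal – Cy5 beacon fluorescence read at start and 1 h · Also added – annealed dual-labelled DNA beacon duplex, ATP-started · Schedule – 1 h at 25 °C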
# GPR7 antagonist = human neuropeptides B/W receptor 1 antagonism. P48145. GPR7-expressing cells, fluorescence antagonist assay. inhibition, % at 4.4 µM. 290,000 compounds, 1.1% hits. AID 1861; in the data active = inhibition above about 16%, passing the limit was not always enough;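 also: cells stimulated with the agonist NPW; 0% = agonist with vehicle and 100% = vehicle without agonist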
# Target sequence (P48145 whole entry, looked up): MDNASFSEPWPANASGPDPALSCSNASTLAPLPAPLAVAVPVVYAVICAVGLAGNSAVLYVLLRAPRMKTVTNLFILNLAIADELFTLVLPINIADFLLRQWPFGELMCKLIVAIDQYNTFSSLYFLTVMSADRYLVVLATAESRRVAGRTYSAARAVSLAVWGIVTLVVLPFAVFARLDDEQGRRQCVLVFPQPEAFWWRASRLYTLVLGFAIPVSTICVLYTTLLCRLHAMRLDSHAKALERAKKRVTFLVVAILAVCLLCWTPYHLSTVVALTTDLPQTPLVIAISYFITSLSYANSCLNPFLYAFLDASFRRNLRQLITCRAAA
# DNA FID counter-1 = fluorescent intercalator displacement, NS3 helicase counter-screen | inhibition, % at 7.9 µM | 290,000 compounds, 0.17% hits | DNA fluorescent intercalator displacement, fluorescence;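 also: 0% = vehicle and 100% = reference compound; higher means more ethidium bromide displaced from hairpin DNA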
# EBNA-1 inh = blocks EBNA-1 binding to DNA. EBNA-1 DNA binding, fluorescence polarization. 300,000 compounds, 0.34% hits. inhibition, % at 14.8 µM; in the data active = inhibition above about 28%
# NS3 hel confirm = confirmation of Hepatitis C virus NS3 helicase inhibitors; shares compounds with NS3 helicase inh; NS3 helicase DNA unwinding, Cy5 molecular beacon fluorescence; inhibition, % at 10.9 µM; 1,600 compounds, 31% hits; AID 1943;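 active = inhibition above the mean of all tested compounds plus 3 SD, cutoff set per campaign, cut at about 36% in these data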
# DNA FID counter-2 = counter-screen for HCV NS3 helicase inhibitors: DNA intercalator displacement; 1,600 compounds, 4% hits; shares compounds with NS3 helicase inh; inhibition, % at 7.9 µM; DNA fluorescent intercalator displacement, fluorescence; AID 1945;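 also: 0% = vehicle and 100% = reference compound; higher means more displacement of ethidium bromide from the DNA hairpin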
# Numbers without * were called inactive; / = no result given; + = active, no number. Rule as the data show it, unless noted: active = inhibition above about 37%; inactive = the rest.
SMILES,ZTA DNA inh,NS3 helicase inh,GPR7 antagonist,DNA FID counter-1,EBNA-1 inh,NS3 hel confirm,DNA FID counter-2
Cc1ccc(C(=O)OCC(=O)N(CCc2ccccc2)Cc2ccccc2)cc1S(=O)(=O)N1CCOCC1,-6,/,/,/,7,/,/
COc1ccc(NC(=O)CN(C)C(=O)CSc2ccc(Br)cc2)cc1,-13,/,/,/,/,/,/
Cc1cccc(N=C2NC(=O)/C(=C/C=C/c3ccco3)S2)c1,16,44*,-8,-17,8,3,-7
C[C@@H]1NS(=O)(=O)[C@H]2C[C@@H]3C=C[C@]2(O3)[C@H]1OC(=O)c1ccc(C(C)(C)C)cc1,-2,/,/,/,/,/,/
COc1ccc(C(=O)CC(=O)C(=O)Nc2ccc(C)cc2Cl)cc1,-3,38*,9,-8,-10,-30,3
COCCNC(=O)c1cc2c(=O)[nH]c3ccccc3c2s1,-19,70*,-13,-14,-13,-8,4
O=C(NNC(=O)c1cc(-c2ccncc2)nc2ccccc12)c1ccccc1O,-15,/,/,/,-8,/,/
O=C(Nc1ccc(-c2n[nH]c(=S)o2)cc1)c1ccccc1Br,0,4,-8,-10,4,/,/
Cc1ccc2c(cnn2C(=O)CCCC(=O)NC(C)c2ccccc2)c1 (stereo unspecified),-8,-6,-3,-38,12,/,/
COc1ccccc1C(=O)COC(=O)c1c(-c2ccccc2)noc1C,8,/,/,/,-6,/,/
Cc1ccc(S(=O)(=O)N2CCCCC2)cc1C(=O)NCCc1ccccc1,-5,-7,-11,-31,8,/,/
CN(C)S(=O)(=O)c1cccc(NC(=S)N/N=C/c2cc(Br)ccc2O)c1,0,46*,17,-17,-1,53*,12
Cc1cccc(C(=O)OCc2cc(=O)oc3c(C)c(C)ccc23)c1O,-17,37*,-12,-8,-10,-11,14
O=C(NC(=S)Nc1ccc(-c2ccc(CO)o2)cc1)c1cccs1,8,37*,2,-19,-9,40*,13
CN(C)S(=O)(=O)c1ccc(C(=O)OCC(=O)Nc2ccccc2OC(F)F)cc1,2,-2,-6,-11,-17,/,/
CC(=O)Nc1ccc(C(=O)CSc2nnnn2C)cc1,-8,-5,-9,3,3,/,/
CCOc1ccc(C(=O)Nc2ccc3c(c2)OCCO3)cc1,3,2,-4,-14,17,/,/
C=CCN1C(=O)/C(=c2\sc3nc(=O)c(Cc4ccc(OC)c(OC)c4)nn3c2=O)c2ccccc21,-7,46*,10,-19,-2,-2,-4
O=C(Nc1ccccc1)C1=C(O)CC(c2ccoc2)CC1=Nc1ccccc1 (stereo unspecified),-8,41*,21,-13,2,-7,10
Cc1ccc(NC(=O)Nc2ccc3c(c2)OCO3)cc1F,8,-4,-6,-2,-4,/,/
Cc1ccc(Cn2c(/C=C/c3ccco3)nc3ccccc32)cc1,-4,43*,-4,-18,13,-13,-1
O=C(CCc1nc2ccccc2c(=O)[nH]1)Nc1ccc(F)c([N+](=O)[O-])c1,6,52*,-1,-17,-7,-11,13
COc1ccc(CN(C)C(=O)c2cccc(S(=O)(=O)N3CCc4ccccc43)c2)c(OC)c1,-24,/,/,/,/,/,/
CC(=O)C1=C(O)C(=O)N(c2ccc(Br)cc2)C1c1ccc(Cl)cc1 (stereo unspecified),5,37*,-19,-34,13,80*,1
C/C(=N\NC(=O)CC1(C)OCCO1)c1cccs1,-6,46*,-5,-4,2,-8,-1
SMILES,ZTA DNA inh,NS3 helicase inh,GPR7 antagonist,DNA FID counter-1,EBNA-1 inh,NS3 hel confirm,DNA FID counter-2
CCOc1cc(CNc2ccc(N(C)C)cc2)cc(Br)c1OCC(=O)NC(C)(C)C,+,53*,-2,-24,+,16,-6
CCCC[C@@H](CN[C@H](C)CNC)NCC1CCC(C(C)(C)C)CC1 (stereo partly specified),4,-69,26,28,13,/,/
O=C(CNS(=O)(=O)c1cccc2nsnc12)NCCc1ccccc1,8,2,-17,-4,-1,/,/
O=C(O)c1cc(N/N=C/c2ccc(N3CCOCC3)s2)ccc1Cl,2,47*,-5,-17,1,80*,27
Cc1c2c(=O)n(-c3nc4ccccc4s3)nc-2cc(O)n1Cc1ccccc1,/,48*,-2,-19,/,47*,12
COc1cc(Br)cc(Br)c1OCC(=O)N/N=C/c1c(C)n(C)n(-c2ccccc2)c1=O,/,-14,-6,-29,/,/,/
Cc1ccccc1NC(=O)Cn1nc(C(=O)O)c2ccccc2c1=O,1,0,-11,-18,-2,/,/
COc1ccc(NC(=O)CSc2ccc(-c3sc(C)nc3C)nn2)cc1,16,3,1,-25,-9,/,/
O=C1C(Cl)=C(N2CCCC2)C(=O)N1c1ccccc1F,7,3,-3,-10,2,/,/
CNc1ccccc1C(C)(C)c1cc(-c2ccco2)n[nH]1,-16,41*,-8,-5,-3,-9,-27
CC(C)C[C@H]1CN=C(Nc2ccccc2)N1CCC1CCCC1,12,-32,24,5,3,/,/
Cc1cccc(N/N=C/c2ccc(O)c(O)c2O)c1,-7,38*,-2,-6,-2,-15,8
CCC(NC(=O)CCc1ccccc1)c1ccccc1 (stereo unspecified),-20,-4,-3,-5,6,/,/
CN(C)c1ccc(N=Cc2ccco2)cc1,+,41*,13,3,+,5,11
COc1ccccc1NC(=O)CSc1nnc2ccc(-c3ccccn3)nn12,3,/,/,/,-5,/,/
COc1ccc(-c2noc(N3CCC(C(=O)Nc4cccc(OC)c4)CC3)n2)cc1,-12,0,-13,-17,-13,/,/
O=C(N=C1SC2CS(=O)(=O)CC2N1c1ccc(F)cc1)C1CC1 (stereo unspecified),1,-5,-9,-5,2,/,/
Nc1ccc2nc(-c3ccccc3)[nH]c2c1,15,-38,-2,11,-4,/,/
COc1ccc(OC)c(NC(=O)c2cc3n(n2)C(C(F)(F)F)CC(c2ccc4c(c2)OCO4)N3)c1 (stereo unspecified),-28,-18,-16,-31,-6,/,/

# Compound activity from PubChem.
